Results taken from ChEMBL document CHEMBL4825747, “A Retrospective Look at the Impact of Binding Site Environment on the Optimization of TRPA1 Antagonists” (ACS Med Chem Lett, 2021).
Converted amounts (≈) assume the structure as drawn.

Columns and labels:
[1] = Lipophilicity, log D of the compound at pH 7.4; type: physicochemical; settings: buffer
[2] = Kinetic solubility of the compound; type: physicochemical; settings: for solubility kinetic: read-out: Kinetic_solubility
[3] = Unbound volume of distribution at steady state in rat at 1 mg/kg; type: ADME, organism-based; settings: in vivo
[4] = Ratio of fEC50 for in vivo antagonist activity at TRPA1 in AITC-induced rat pain model assessed as reduction in pain behaviour when administered orally to IC50 for antagonist activity at rat TRPA1; type: organism-based; settings: po
Summary of the method: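 The in vivo value comes from the oral-dose rat AITC paw-injection model at Tmax, scoring flinching and licking against measured exposures across animals. The in vitro comparator is rat TRPA1 antagonism in a CHO cell-based FLIPR Ca2+ assay.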

[5] = Unbound clearance in rat at 1 mg/kg; type: ADME, organism-based; settings: in vivo
[6] = Protein binding in rat plasma incubated for 4 hrs; type: ADME, cell-free; settings: read-out: PPB (converted)
Summary of the method: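 Rat plasma protein binding was determined after 4 h compound incubation rather than the standard 24 h, because of compound instability in rat plasma.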

[7] = target: Transient receptor potential cation channel subfamily A member 1 (Homo sapiens, UniProt O75762); assay: Antagonist activity at human TRPA1 expressed in CHO cells measured by calcium based FLIPR assay; type: cell-based
Sequence of Transient receptor potential cation channel subfamily A member 1 (Homo sapiens, UniProt O75762) (O75762 whole entry): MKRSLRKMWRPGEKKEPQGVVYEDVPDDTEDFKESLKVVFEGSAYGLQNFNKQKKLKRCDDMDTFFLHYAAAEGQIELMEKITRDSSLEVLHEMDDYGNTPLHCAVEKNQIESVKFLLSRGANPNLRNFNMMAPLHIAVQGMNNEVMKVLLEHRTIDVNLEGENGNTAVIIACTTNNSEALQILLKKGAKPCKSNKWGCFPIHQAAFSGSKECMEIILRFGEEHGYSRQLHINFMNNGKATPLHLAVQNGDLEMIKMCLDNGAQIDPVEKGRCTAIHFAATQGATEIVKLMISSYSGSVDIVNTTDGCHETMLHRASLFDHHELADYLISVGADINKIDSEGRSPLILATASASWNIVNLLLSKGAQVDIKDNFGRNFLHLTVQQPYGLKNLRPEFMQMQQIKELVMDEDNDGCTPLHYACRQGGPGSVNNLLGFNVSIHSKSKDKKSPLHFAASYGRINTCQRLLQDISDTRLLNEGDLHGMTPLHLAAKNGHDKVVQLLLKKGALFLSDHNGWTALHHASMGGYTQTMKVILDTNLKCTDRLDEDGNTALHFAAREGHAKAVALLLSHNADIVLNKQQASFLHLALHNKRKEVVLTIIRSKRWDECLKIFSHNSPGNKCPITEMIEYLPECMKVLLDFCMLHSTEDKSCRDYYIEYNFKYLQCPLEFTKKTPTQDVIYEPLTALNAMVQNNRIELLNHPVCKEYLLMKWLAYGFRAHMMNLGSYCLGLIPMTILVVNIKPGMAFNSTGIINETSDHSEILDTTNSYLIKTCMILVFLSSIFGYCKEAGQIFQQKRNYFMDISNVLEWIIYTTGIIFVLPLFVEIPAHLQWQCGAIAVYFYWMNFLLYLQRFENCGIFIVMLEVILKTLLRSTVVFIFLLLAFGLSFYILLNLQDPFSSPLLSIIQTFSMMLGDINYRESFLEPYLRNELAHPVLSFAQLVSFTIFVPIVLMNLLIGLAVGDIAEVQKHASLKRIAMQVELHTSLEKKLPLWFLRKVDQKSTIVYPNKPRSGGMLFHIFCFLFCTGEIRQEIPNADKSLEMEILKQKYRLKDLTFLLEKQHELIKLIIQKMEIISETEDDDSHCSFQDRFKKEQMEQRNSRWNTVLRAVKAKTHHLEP

[8] = target: Transient receptor potential cation channel subfamily A member 1 (Rattus norvegicus) (UniProt Q6RI86); assay: In vivo antagonist activity at TRPA1 in AITC-induced rat pain model assessed as reduction in pain behaviour when administered orally; type: functional, organism-based
Sequence of Transient receptor potential cation channel subfamily A member 1 (Rattus norvegicus) (Q6RI86 whole entry): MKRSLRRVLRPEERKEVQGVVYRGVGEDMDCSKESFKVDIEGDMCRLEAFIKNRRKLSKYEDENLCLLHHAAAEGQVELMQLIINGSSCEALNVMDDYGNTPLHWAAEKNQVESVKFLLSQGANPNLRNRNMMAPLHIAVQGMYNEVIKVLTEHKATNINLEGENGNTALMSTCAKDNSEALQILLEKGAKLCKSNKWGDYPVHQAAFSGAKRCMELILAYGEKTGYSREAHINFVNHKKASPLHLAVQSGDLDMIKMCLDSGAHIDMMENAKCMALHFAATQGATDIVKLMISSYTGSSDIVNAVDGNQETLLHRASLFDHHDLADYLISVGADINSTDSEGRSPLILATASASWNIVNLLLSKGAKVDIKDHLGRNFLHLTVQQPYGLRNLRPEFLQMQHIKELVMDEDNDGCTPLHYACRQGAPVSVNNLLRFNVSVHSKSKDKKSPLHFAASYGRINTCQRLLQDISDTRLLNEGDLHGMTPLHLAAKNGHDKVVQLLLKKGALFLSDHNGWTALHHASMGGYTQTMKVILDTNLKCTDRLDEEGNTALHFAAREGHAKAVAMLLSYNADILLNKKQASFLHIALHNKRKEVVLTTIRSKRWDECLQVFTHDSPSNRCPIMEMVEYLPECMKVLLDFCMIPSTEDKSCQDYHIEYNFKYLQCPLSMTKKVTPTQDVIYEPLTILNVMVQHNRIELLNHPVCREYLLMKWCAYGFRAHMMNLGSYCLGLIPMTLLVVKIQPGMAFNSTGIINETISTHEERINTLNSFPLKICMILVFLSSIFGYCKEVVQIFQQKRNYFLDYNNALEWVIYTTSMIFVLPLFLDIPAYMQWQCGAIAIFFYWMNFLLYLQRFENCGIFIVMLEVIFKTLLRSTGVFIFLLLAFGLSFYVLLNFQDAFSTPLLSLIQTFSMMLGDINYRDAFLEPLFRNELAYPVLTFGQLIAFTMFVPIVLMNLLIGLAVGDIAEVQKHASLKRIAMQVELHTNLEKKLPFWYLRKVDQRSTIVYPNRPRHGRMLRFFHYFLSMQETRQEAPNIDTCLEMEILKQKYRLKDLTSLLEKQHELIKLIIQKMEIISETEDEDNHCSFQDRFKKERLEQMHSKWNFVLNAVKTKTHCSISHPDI

[9] = target: Transient receptor potential cation channel subfamily A member 1 (Rattus norvegicus, UniProt Q6RI86); assay: Antagonist activity at rat TRPA1
Sequence of Transient receptor potential cation channel subfamily A member 1 (Rattus norvegicus, UniProt Q6RI86) (Q6RI86 whole entry): as above
Summary of the method: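 In vitro potency read in a CHO cell line-based fluorometric imaging plate reader (FLIPR) Ca2+ assay against the rat TRPA1 channel.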

[10] = Half life in rat at 1 mg/kg; type: ADME, organism-based; settings: in vivo
[11] = Volume of distribution at steady state in rat at 1 mg/kg; type: ADME, organism-based; settings: in vivo, read-out: Vdss
[12] = Permeability across apical to basolateral membrane in MDCK cells; type: ADME, cell-based, Canis lupus familiaris; settings: dog, read-out: permeability
[13] = Plasma clearance in rat at 1 mg/kg; type: ADME, organism-based
[14] = Half life in rat at 0.5 mg/kg; type: ADME, organism-based; settings: in vivo
[15] = Plasma clearance in rat at 0.5 mg/kg; type: ADME, organism-based
[16] = Unbound clearance in rat at 0.5 mg/kg; type: ADME, organism-based; settings: in vivo
[17] = Volume of distribution at steady state in rat at 0.5 mg/kg; type: ADME, organism-based; settings: in vivo, read-out: Vdss
[18] = Unbound volume of distribution at steady state in rat at 0.5 mg/kg; type: ADME, organism-based; settings: in vivo

Structure (SMILES)	logD [1]	Kinetic_solubility [2] [µM]	fVdss [3] [L/kg]	Ratio [4]	CL free [5] [mL/min/kg]	fraction unbound at 4 h [6]	IC50 [7] [nM]	fEC50 [8] [nM]	IC50 [9] [nM]	half-life [10] [h]	Vd [11] [L/kg]	Papp A→B [12] [×10⁻⁶ cm/s]	clearance [13] [mL/min/kg]	solubility kinetic [2] [µM]	half-life [14] [h]	clearance [15] [mL/min/kg]	CL free [16] [mL/min/kg]	Vd [17] [L/kg]	fVdss [18] [L/kg]
Cn1cnc2ncn(Cc3nc([C@H]4[C@@H]5CN(c6cccc(Cl)c6)C[C@@H]54)no3)c(=O)c21	2.9	2	110	1	214	0.021	2.9	7.9	7.9	–	–	–	–	–	–	–	–	–	–
C[C@H]1[C@H](F)C[C@@H](C(=O)NCc2cc(-c3cnc(C(F)(F)F)nc3)ncc2C(F)(F)F)N1S(=O)(=O)c1ccc(F)cc1	–	7	467	0.37	642	0.012	1.6	3.7	10	9.8	5.6	27.5	7.7	–	–	–	–	–	–
Cn1cnc2ncn(Cc3nn([C@H]4C[C@H](c5ccc(Cl)cc5)C4)c(=O)o3)c(=O)c21	2.4	–	28	–	123	0.081	–	49	14	2.7	2.3	6.4	10	15 (≈ 6.19 µg/mL)	–	–	–	–	–
Cn1cnc2ncn(Cc3nn(C[C@H](F)c4ccc(Cl)cc4)c(=O)o3)c(=O)c21	1.2	–	3.4	22	45	0.381	20	390	18	1.5	–	–	–	–	–	–	–	–	–
C[C@H]1[C@H](F)C[C@@H](C(=O)NCc2cc(-c3cnc(C(F)(F)F)nc3)ncn2)N1S(=O)(=O)c1ccc(F)cc1	–	–	–	–	–	0.075	–	–	390	–	–	16.5	–	98 (≈ 53.2 µg/mL)	2	6.4	85	1.1	15
Cn1cnc2ncn(Cc3nc([C@@H]4CO[C@@H](c5ccc(Cl)cc5)C4)no3)c(=O)c21	1.8	–	11	–	89	0.192	–	53	7.4	–	–	–	–	120 (≈ 49.5 µg/mL)	–	–	–	–	–
C[C@H]1[C@H](F)C[C@@H](C(=O)NCc2cc(-c3cnc(C(F)(F)F)nc3)ncc2F)N1S(=O)(=O)c1ccc(F)cc1	–	–	93	1.7	157	0.028	8.4	60	–	–	2.6	–	–	< 1	–	–	–	–	–
C[C@H]1[C@H](F)C[C@@H](C(=O)NCc2cc(-c3ccc(C(F)(F)F)nc3)ncn2)N1S(=O)(=O)c1ccc(F)cc1	–	–	–	–	–	0.052	–	–	1600	–	–	–	–	–	2.6	10	192	2.2	42
